Measurements published in ChEMBL document CHEMBL1138476 (J Med Chem, 2009).
≈ marks a conversion by molar mass, not a printed value.

Legend:
[1] = target: T1, Substance-K receptor (Homo sapiens) (UniProt P21452); assay: Inhibition of ligand binding in neurokinin 2 receptor; set-up: scale not given: the % may be the effect or the level left
T1 sequence (whole entry): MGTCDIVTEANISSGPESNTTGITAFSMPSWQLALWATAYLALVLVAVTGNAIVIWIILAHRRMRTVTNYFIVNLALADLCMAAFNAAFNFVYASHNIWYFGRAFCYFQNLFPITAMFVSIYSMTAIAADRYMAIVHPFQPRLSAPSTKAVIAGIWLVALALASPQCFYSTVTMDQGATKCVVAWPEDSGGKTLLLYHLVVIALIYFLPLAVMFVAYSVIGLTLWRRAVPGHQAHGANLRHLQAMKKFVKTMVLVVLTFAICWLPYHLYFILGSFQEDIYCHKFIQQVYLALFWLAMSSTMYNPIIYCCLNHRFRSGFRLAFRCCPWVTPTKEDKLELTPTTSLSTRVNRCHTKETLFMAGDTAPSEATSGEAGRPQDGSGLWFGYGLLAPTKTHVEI
Method in brief: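 Screened at 10^-7 and 10^-5 M for binding inhibition, then taken to a dose–response on the human neurokinin 2 receptor. IC50 is based on two experiments.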

[2] = test system: Canis familiaris; assay: Effect on respiratory function in spontaneously breathing mongrel dog assessed as change in intrapleural pressure at 5 mg/kg after intravenous infusion for 15 mins (RVb= 12.6+/-17.1 %); type: functional, Canis lupus familiaris
[3] = test system: Canis familiaris; assay: Effect on respiratory function in spontaneously breathing mongrel dog assessed as change in intrapleural pressure at 5 mg/kg after intravenous infusion for 30 mins (RVb= -90.8+/-103 %); type: functional, Canis lupus familiaris
[4] = test system: Rattus norvegicus; assay: Effect on acute renal function in rat assessed as change in urine potassium level per 100 gm body weight at 30 mg/kg, po (RVb= 60.3+/-11.1 mg/dl); type: functional
[5] = test system: Rattus norvegicus; assay: Effect on acute renal function in rat assessed as change in osmolality in urine per 100 gm body weight at 30 mg/kg, po (RVb= 325+/-1.9 mg/dl); type: functional
[6] = test system: Canis familiaris; assay: Effect on respiratory function in spontaneously breathing mongrel dog assessed as change in airway resistance at 5 mg/kg after intravenous infusion for 60 mins (RVb= 17.3+/-15.1 %); type: functional, Canis lupus familiaris
[7] = test system: Canis familiaris; assay: Effect on respiratory function in spontaneously breathing mongrel dog assessed as change in mean arterial pressure at 5 mg/kg after intravenous infusion for 30 mins (RVb= 4.0+/-3.0 %); type: functional, Canis lupus familiaris, Artery
[8] = test system: Canis familiaris; assay: Effect on respiratory function in spontaneously breathing mongrel dog assessed as change in mean arterial pressure at 5 mg/kg after intravenous infusion for 60 mins (RVb= 5.1+/-3.5 %); type: functional, Canis lupus familiaris, Artery
[9] = Plasma concentration in spontaneously breathing dog at 5 mg/kg, iv after 30 mins; type: ADME, organism-based, Canis lupus familiaris; set-up: dose 5 mg/kg, route intravenous
Method in brief: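 Spontaneously breathing, barbiturate-anesthetized mongrel dogs (n = 4) infused iv at 5.0 mg/kg over 6 min. Total pooled plasma concentrations taken at 6, 15, 30 and 60 min.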

[10] = test system: Rattus norvegicus; assay: Effect on acute renal function in rat assessed as change in urine chloride level per 100 gm body weight at 30 mg/kg, po (RVb= 95.3+/-11.6 mg/dl); type: functional
[11] = Cmax in Beagle dog at 1 mg/kg, po by cassette dosing; type: ADME, organism-based, Canis lupus familiaris; set-up: dose 1 mg/kg, route oral; conditions: in vivo
[12] = Half life in Beagle dog at 1 mg/kg, po by cassette dosing; type: ADME, organism-based, Canis lupus familiaris; set-up: dose 1 mg/kg, route oral; conditions: in vivo
[13] = target: T2, Corticotropin-releasing factor receptor 1 (Rattus norvegicus, UniProt P35353); assay: Antagonist activity at CRF1 receptor in rat pituitary cells assessed as inhibition of CRF-mediated ACTH production; type: functional, cell-based, Pituitary gland cell
T2 sequence (P35353 whole entry): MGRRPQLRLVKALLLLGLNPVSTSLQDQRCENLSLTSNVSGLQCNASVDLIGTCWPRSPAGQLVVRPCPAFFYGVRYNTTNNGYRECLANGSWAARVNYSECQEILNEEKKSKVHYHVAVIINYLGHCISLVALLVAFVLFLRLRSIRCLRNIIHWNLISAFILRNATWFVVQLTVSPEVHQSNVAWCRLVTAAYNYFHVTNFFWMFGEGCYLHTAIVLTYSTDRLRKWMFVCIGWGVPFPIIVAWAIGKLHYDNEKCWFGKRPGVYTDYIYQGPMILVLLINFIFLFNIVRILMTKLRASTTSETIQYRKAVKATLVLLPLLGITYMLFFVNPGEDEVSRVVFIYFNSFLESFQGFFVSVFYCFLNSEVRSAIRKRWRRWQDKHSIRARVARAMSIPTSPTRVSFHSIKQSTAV

[14] = target: T3, Substance-K receptor (Homo sapiens, UniProt P21452); assay: Binding affinity to human neurokinin 2 receptor
T3 sequence (P21452 whole entry): T1 sequence (whole entry)
Method in brief: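 Human neurokinin 2 receptor binding, contracted out as part of a broad screen.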

[15] = Solubility in ethanol; type: physicochemical
[16] = Solubility in acetone; type: physicochemical
[17] = test system: Rattus norvegicus; assay: Ex vivo receptor occupancy of CRF receptor in rat brain at 0.3 mg/kg, po by [125I]sauvagine binding and autoradiography relative to control; type: functional
Method in brief: (§1)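 Rats were given 0.3, 1, 3, 10 or 30 mg/kg po in 0.25% Methocel 60 min before sacrifice. Brains were removed, sectioned and frozen at −80 °C. Ex vivo CRF receptor binding gave occupancy relative to vehicle-treated rats, reported as mean ± SEM.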

[18] = test system: Rattus norvegicus; assay: Ex vivo receptor occupancy of CRF receptor in rat brain at 30 mg/kg, po by [125I]sauvagine binding and autoradiography relative to control; type: functional; method in brief: as §1
[19] = test system: Rattus norvegicus; assay: Toxicity in rat assessed as total distance traveled at 1 mg/kg, po after 1 hr by spontaneous locomotor test; type: organism-based; set-up: dose 1 mg/kg, route oral; conditions: in vivo
Method in brief: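 Spontaneous locomotor activity in rats dosed po in 0.25% Methocel 1 h pretest; doses up to 100 mg/kg. Compared with the vehicle (zero dose) group, mean ± SEM, N = rats.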

[20] = test system: Rattus norvegicus; assay: Toxicity in rat assessed as total distance traveled at 3 mg/kg, po after 1 hr by spontaneous locomotor test; type: organism-based; set-up: dose 3 mg/kg, route oral; conditions: in vivo
Method in brief: (§2)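 Rat spontaneous locomotor activity test with oral dosing in 0.25% Methocel 1 h before testing, at doses up to 100 mg/kg. Values are mean ± SEM, with N rats per group, compared with the vehicle (zero-dose) group.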

[21] = test system: Rattus norvegicus; assay: Toxicity in rat assessed as total distance traveled at 30 mg/kg, po after 1 hr by spontaneous locomotor test; type: functional; method in brief: as §2
[22] = Clearance in rat at 1 mg/kg, iv and 5 mg/kg, po; type: ADME, organism-based; conditions: in vivo
Method in brief: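 Rats (n = 3) received 1 mg/kg iv in 10% DMAC, 70% propylene glycol and deionized water, or 5 mg/kg orally in 0.5% methylcellulose.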

[23] = Elimination half life in rat at 1 mg/kg, iv and 5 mg/kg, po; type: ADME, organism-based; conditions: in vivo, read-out: beta t1/2 (converted)
Method in brief: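 Rats (n = 3) were dosed at 1 mg/kg iv in 10% DMAC, 70% propylene glycol and deionized water, and at 5 mg/kg po in 0.5% methylcellulose.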

[24] = Tmax in rat at 5 mg/kg, po; type: ADME, organism-based; set-up: dose 5 mg/kg, route oral; conditions: in vivo
Method in brief: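 Rats (n = 3) dosed iv at 1 mg/kg in 10% DMAC, 70% propylene glycol and deionized water, and orally at 5 mg/kg in 0.5% methylcellulose.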

Activity [1]: 80%
concentration at 0.5 h [9]: 0.412 µM
Cmax [11]: 0.301 µM
half-life [12]: 10.7 h
IC50 [13]: 0.129 µM
IC50 [14]: 4.9 µM
solubility [15]: 300 mg/mL (≈ 881 mM)
solubility [16]: 460 mg/mL (≈ 1350 mM)
clearance [22]: 1.07 L/h/kg
half-life [23]: 13.5 h
Tmax [24]: 0.75 h
Compound: CC[C@@H](C)Nc1nc(C)nc2c(-c3ccc(OC)nc3C)c(C)nn12 [PEXACERFONT]
Activity [2]: 6.5%
Activity [3]: 8.6%
Activity [4]: 32.1 mg/dL
Activity [5]: 240 milliosmole
Activity [6]: -23.6%
Activity [7]: 6.2%
Activity [8]: 4%
Activity [10]: 80 mmol/L
Activity [17]: 37%
Activity [18]: 85%
Activity [19]: 4106 cm
Activity [20]: 5639 cm
Activity [21]: 4846 cm
